In ChEMBL document CHEMBL1687742, “Candida albicans and Staphylococcus aureus form polymicrobial biofilms: effects on antimicrobial resistance” (2009):
Calls of active or inactive are those of the source. No cut-off for these calls is given here.

How the values were obtained:
Candida albicans [1] = assay: Antifungal activity against Candida albicans SC5314 monomicrobial biofilms assessed as fungal viability after 24 hrs by CFU assay in presence of 50% bovine serum; assay type: functional, organism-based
Summary of the method: (§1)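 Biofilms were formed in 96-well tissue culture-treated plates in 50% BS with C. albicans (10⁶ CFU/ml) and/or S. aureus (10⁷ CFU/ml) for 24 h at 37°C. They were washed three times in PBS. Vancomycin, Amp B or both were added from DMSO stocks diluted in 50% BS, and biofilms were incubated a further 24 h. Cells were sonicated, tenfold-diluted and counted as CFU on selective agar. Duplicates; averages of two experiments.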

Candida albicans [2] = assay: Antifungal activity against Candida albicans SC5314 planktonic monomicrobial biofilms assessed as […] viability after 24 hrs in presence 50% bovine serum by CFU assay; assay type: functional, organism-based
Summary of the method: (§2)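 C. albicans SC5314 at 10⁶ CFU/ml, alone or with S. aureus (10⁷ CFU/ml) for the mixed biofilm, was seeded in 50% bovine serum in tissue-culture-treated 96-well plates, 37°C, 24 h. Biofilms were PBS-washed thrice and exposed to serial antifungal concentrations diluted in 50% BS from DMSO stocks for 24 h. CFU were counted on ampicillin/erythromycin SDA after sonication. Duplicates, two experiments averaged.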

Candida albicans [3] = assay: Antifungal activity against Candida albicans SC5314 planktonic polymicrobial biofilms grown in presence of Staphylococcus aureus ATCC 29523 assessed as […] viability after 24 hrs in presence 50% bovine serum by CFU assay; assay type: functional, organism-based; summary of the method: as §2
Candida albicans [4] = assay: Antifungal activity against Candida albicans SC5314 polymicrobial biofilms grown in presence of sStaphylococcus aureus ATCC 29523 assessed as fungal viability after 24 hrs by CFU assay in presence of 50% bovine serum; assay type: functional, organism-based; summary of the method: as §1
Staphylococcus aureus [5] = assay: Antibacterial activity against 10^7 CFU/ml Staphylococcus aureus ATCC 29523 monomicrobial biofilms assessed as log reduction in bacterial viability at 800 ug/mL after 24 hrs in presence of amphotericin B by CFU assay in presence of 50% bovine serum; assay type: functional; summary of the method: as §1
Staphylococcus aureus [6] = assay: Antibacterial activity against 10^7 CFU/ml Staphylococcus aureus ATCC 29523 polymicrobial biofilms grown in presence of Candida albicans biofilm matrix assessed as reduction in bacterial viability at 1.582 to 1600 ug/mL after 24 hrs in presence 50% bovine serum by CFU assay; assay type: functional, organism-based
Summary of the method: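 Matrix came from 24-h C. albicans biofilms in 50% BS. It was scraped, sonicated, centrifuged three times at 12,000 × g and treated with Amp B 20 μg/ml. S. aureus (10⁷ CFU/ml) plus matrix in 50% BS was grown in 96-well plates for 24 h at 37°C, washed, then exposed to vancomycin for 24 h. Washed cells were counted as CFU. Duplicates; two independent experiments.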

Staphylococcus aureus [7] = assay: Antibacterial activity against 10^7 CFU/ml Staphylococcus aureus ATCC 29523 monomicrobial biofilms assessed as bacterial viability after 24 hrs by CFU assay in presence of 50% heat inactivated bovine serum; assay type: functional, organism-based
Staphylococcus aureus [8] = assay: Antibacterial activity against 10^7 CFU/ml Staphylococcus aureus ATCC 29523 polymicrobial biofilms grown in presence of Candida albicans SC5314 assessed as log reduction in bacterial viability at 800 ug/mL after 24 hrs in presence of amphotericin B by CFU assay in presence of 50% bovine serum; assay type: functional; summary of the method: as §1
Staphylococcus aureus [9] = assay: Antibacterial activity against 10^7 CFU/ml Staphylococcus aureus ATCC 29523 polymicrobial biofilms grown in presence of Candida albicans SC5314 assessed as bacterial viability at 1600 ug/mL after 24 hrs in presence 50% bovine serum by CFU assay; assay type: functional, organism-based; summary of the method: as §1
Staphylococcus aureus [10] = assay: Antibacterial activity against 10^7 CFU/ml Staphylococcus aureus ATCC 29523 polymicrobial biofilms grown in presence of Candida albicans SC5314 assessed as bacterial viability after 24 hrs in presence of amphotericin B by CFU assay in presence of 50% bovine serum; assay type: functional, organism-based; summary of the method: as §1
Staphylococcus aureus [11] = assay: Antibacterial activity against 10^7 CFU/ml Staphylococcus aureus ATCC 29523 polymicrobial biofilms grown in presence of 10^6 CFU/mL Candida albicans SC5314 assessed as bacterial viability at 800 ug/mL after 24 hrs by Transwell assay; assay type: functional, organism-based
Summary of the method: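 S. aureus (10⁷ CFU/ml) went in the bottom well and C. albicans (10⁶ CFU/ml) on a 0.4-μm PET Transwell insert, 24 h at 37°C. After PBS washing, vancomycin 800 μg/ml (diluted in 50% BS) went to the bottom well and Amp B to the insert, for 24 h at 37°C. CFU were counted in both compartments, with no-insert controls. Duplicates; averages of two experiments.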

Staphylococcus aureus [12] = assay: Antibacterial activity against 10^7 CFU/ml Staphylococcus aureus ATCC 29523 monomicrobial biofilms assessed as bacterial viability after 24 hrs by CFU assay in presence of 50% bovine serum; assay type: functional, organism-based; summary of the method: as §1
Staphylococcus aureus [13] = assay: Antibacterial activity against Staphylococcus aureus ATCC 29523 […] polymicrobial biofilms grown in presence of Candida albicans SC5314 assessed as bacterial viability after 24 hrs in presence 50% bovine serum by CFU assay; assay type: functional, organism-based

Compound	growth inhibition (GI) (Candida albicans [1])	growth inhibition (GI) (Candida albicans [2])	growth inhibition (GI) (Candida albicans [3])	growth inhibition (GI) (Candida albicans [4])	FC (Staphylococcus aureus [5])	growth inhibition (GI) (Staphylococcus aureus [6])	growth inhibition (GI) (Staphylococcus aureus [7])	FC (Staphylococcus aureus [8])	growth inhibition (GI) (Staphylococcus aureus [9])	growth inhibition (GI) (Staphylococcus aureus [10])	growth inhibition (GI) (Staphylococcus aureus [11])	growth inhibition (GI) (Staphylococcus aureus [12])	growth inhibition (GI) (Staphylococcus aureus [13])
C[C@@H]1[C@H](O)[C@@H](C)/C=C/C=C/C=C/C=C/C=C/C=C/C=C/[C@H](O[C@@H]2O[C@H](C)[C@@H](O)[C@H](N)[C@@H]2O)C[C@@H]2O[C@](O)(C[C@@H](O)C[C@@H](O)[C@H](O)CC[C@@H](O)C[C@@H](O)CC(=O)O[C@H]1C)C[C@H](O)[C@H]2C(=O)O	inactive	Active	Active										
CN[C@H](CC(C)C)C(=O)N[C@H]1C(=O)N[C@@H](CC(N)=O)C(=O)N[C@H]2C(=O)N[C@H]3C(=O)N[C@H](C(=O)N[C@H](C(=O)O)c4cc(O)cc(O)c4-c4cc3ccc4O)[C@H](O)c3ccc(c(Cl)c3)Oc3cc2cc(c3O[C@@H]2O[C@H](CO)[C@@H](O)[C@H](O)[C@H]2O[C@H]2C[C@](C)(N)[C@H](O)[C@H](C)O2)Oc2ccc(cc2Cl)[C@H]1O [VANCOMYCIN]	inactive			inactive	2	inactive	inactive	2	inactive	Active	Active	Dose-dependent effect	Active
